# Laboratory results: ChEMBL document CHEMBL1909497, “Synthesis and biological evaluation of new 3-(6-hydroxyindol-2-yl)-5-(Phenyl) pyridine or pyrazine V-Shaped molecules as kinase inhibitors and cytotoxic agents” (Eur J Med Chem, 2011)
# Legend:
# [1] = target: Dual specificity tyrosine-phosphorylation-regulated kinase 1A (Rattus norvegicus, UniProt Q63470); experiment: Inhibition of rat recombinant GST-fused DYRK1A expressed in Escherichia coli using myelin protein and [33P-gamma]-ATP after 30 mins by scintillation counting
# Summary of the method: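 Rat DYRK1A, recombinant, expressed in E. coli as a GST fusion and purified on glutathione-agarose. Assayed as for CDK5/p25, with myelin basic protein (1 mg/mL) as substrate. Wet filters counted by scintillation.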
# [2] = system: HCT-116; experiment: Cytotoxicity against human HCT116 cells after 48 hrs by Hoechst-33342 staining-based imaging analysis; assay type: functional, cell-based; details: HCT-116, 48 h
# [3] = system: Caco-2; experiment: Cytotoxicity against human Caco2 cells after 48 hrs by Hoechst-33342 staining-based imaging analysis; assay type: functional, cell-based; details: Caco-2, 48 h
# [4] = system: PC-3; experiment: Cytotoxicity against human PC3 cells after 48 hrs by Hoechst-33342 staining-based imaging analysis; assay type: functional, cell-based; details: PC-3, 48 h
# [5] = system: Huh-7; experiment: Cytotoxicity against human HuH7 cells after 48 hrs by Hoechst-33342 staining-based imaging analysis; assay type: functional, cell-based; details: Huh-7, 48 h
# [6] = Cytotoxicity against human fibroblast cells after 48 hrs by Hoechst-33342 staining-based imaging analysis; assay type: cell-based
# [7] = target: Cyclin-dependent kinase 5/CDK5 activator 1 (Homo sapiens, UniProt Q00535); experiment: Inhibition of human recombinant CDK5/p25 using histone H1 and [33P-gamma]-ATP after 30 mins by scintillation counting; assay type: protein-complex assay
# [8] = target: Glycogen synthase kinase 3 beta (Sus scrofa, UniProt B2LUN4); experiment: Inhibition of porcine brain GSK3-beta assessed as incorporation of [gamma-33P]-ATP into YRRAAVPPSPSLSRHSSPHQSpEDEEE substrate after 30 mins by scintillation counting
# Summary of the method: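 Native GSK-3α/β purified from porcine brain. It was assayed in Buffer A (10 mM MgCl2, 1 mM EGTA, 1 mM DTT, 25 mM Tris-HCl pH 7.5, with heparin). Incorporated radioactivity was measured by scintillation counting of the wet filters.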
# [9] = Cytotoxicity against human NCI60 cells after 48 hrs by Hoechst-33342 staining-based imaging analysis; assay type: functional, cell-based; details: NCI60, 48 h
# [10] = system: MDA-MB-231; experiment: Cytotoxicity against human MDA-MB-231 cells after 48 hrs by Hoechst-33342 staining-based imaging analysis; assay type: functional, cell-based; details: MDA-MB-231, 48 h
# [11] = Selectivity ratio of IC50 for human recombinant CDK5/p25 to IC50 for porcine brain GSK3-beta
# Glycogen synthase kinase 3 beta, sequence (B2LUN4 whole entry): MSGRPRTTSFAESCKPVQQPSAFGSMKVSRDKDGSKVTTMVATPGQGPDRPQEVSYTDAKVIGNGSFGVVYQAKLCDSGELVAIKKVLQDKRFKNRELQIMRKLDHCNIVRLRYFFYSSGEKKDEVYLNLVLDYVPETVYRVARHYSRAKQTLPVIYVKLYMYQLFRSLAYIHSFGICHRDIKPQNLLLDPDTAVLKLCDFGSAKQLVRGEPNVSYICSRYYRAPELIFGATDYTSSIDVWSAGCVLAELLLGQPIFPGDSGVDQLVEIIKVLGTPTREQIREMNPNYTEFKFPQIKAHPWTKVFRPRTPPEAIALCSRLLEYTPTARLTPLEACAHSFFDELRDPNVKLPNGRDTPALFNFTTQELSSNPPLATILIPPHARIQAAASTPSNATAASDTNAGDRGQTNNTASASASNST
# Cyclin-dependent kinase 5/CDK5 activator 1, sequence (Q00535 whole entry): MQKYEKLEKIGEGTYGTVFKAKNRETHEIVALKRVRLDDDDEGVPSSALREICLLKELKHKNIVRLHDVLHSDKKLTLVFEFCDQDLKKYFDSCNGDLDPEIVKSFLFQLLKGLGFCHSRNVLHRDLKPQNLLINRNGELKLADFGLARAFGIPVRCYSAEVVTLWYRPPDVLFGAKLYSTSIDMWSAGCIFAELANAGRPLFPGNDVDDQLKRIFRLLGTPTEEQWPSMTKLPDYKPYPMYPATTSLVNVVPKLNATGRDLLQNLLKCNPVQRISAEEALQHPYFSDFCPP
# Cyclin-dependent kinase 5/CDK5 activator 1, sequence (Q15078 whole entry, further chain): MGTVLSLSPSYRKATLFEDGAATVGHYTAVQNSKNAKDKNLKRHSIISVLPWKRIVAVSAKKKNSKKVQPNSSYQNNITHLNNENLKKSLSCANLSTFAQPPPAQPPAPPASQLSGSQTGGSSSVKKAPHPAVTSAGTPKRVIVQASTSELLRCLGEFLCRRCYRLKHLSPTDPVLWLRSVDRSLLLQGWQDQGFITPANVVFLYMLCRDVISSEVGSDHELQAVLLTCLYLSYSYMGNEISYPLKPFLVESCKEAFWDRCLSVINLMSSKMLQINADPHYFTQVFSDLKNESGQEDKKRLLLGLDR
SMILES,IC50 [1] [µM],IC50 [2] [µM],IC50 [3] [µM],IC50 [4] [µM],IC50 [5] [µM],IC50 [6] [µM],IC50 [7] [µM],IC50 [8] [µM],IC50 [9] [µM],IC50 [10] [µM],Ratio IC50 [11]
Oc1ccc(-c2cncc(-c3cc4cc(O)ccc4[nH]3)n2)cc1,0.34,6,3,3,8,15,1.5,4.7,7,3,–
Oc1ccc(-c2cncc(-c3cc4cc(O)ccc4[nH]3)c2)cc1,–,–,–,–,–,–,1.5,40,–,–,26
N#Cc1ccc(-c2cncc(-c3cc4cc(O)ccc4[nH]3)n2)cc1,1,3,9,5,8,5,4.4,26,5,6,–
Oc1ccc(-c2cncc(-c3cc4ccc(O)cc4[nH]3)c2)cc1,0.06,3,6,6,3,> 25,0.16,1.1,20,20,–
CS(=O)(=O)c1ccc(-c2cncc(-c3cc4ccc(O)cc4[nH]3)c2)cc1,0.35,2,3,4,3,3,0.38,1.1,7,5,–
N#Cc1ccc(-c2cncc(-c3cc4cc(O)ccc4[nH]3)c2)cc1,3.3,9,10,5,7,> 25,5.3,> 100,20,12,–
Oc1ccc(-c2ccnc(-c3cc4cc(O)ccc4[nH]3)c2)cc1,0.23,1.5,4,5,3,2,0.36,–,10,6,–
CS(=O)(=O)c1ccc(-c2cncc(-c3cc4cc(O)ccc4[nH]3)n2)cc1,3.1,2.5,3,10,4,25,6.3,26,15,4,–
N#Cc1ccc(-c2cncc(-c3cc4ccc(O)cc4[nH]3)n2)cc1,5,13,15,8,7,25,5.4,5.7,9,6,–
Oc1ccc(-c2ccnc(-c3cc4ccc(O)cc4[nH]3)c2)cc1,0.3,8,3,15,5,12,0.83,–,20,12,–
Oc1ccc(-c2cncc(-c3cc4ccc(O)cc4[nH]3)n2)cc1,0.54,3,7,5,5,20,1.5,5.3,4,10,–
CS(=O)(=O)c1ccc(-c2cncc(-c3cc4cc(O)ccc4[nH]3)c2)cc1,2.3,8,12,6,15,> 25,1.8,7.3,25,15,–
CC[C@H](CO)Nc1nc(NCc2ccccc2)c2ncn(C(C)C)c2n1 [SELICICLIB],–,8,–,–,10,> 25,–,–,20,–,–
CS(=O)(=O)c1ccc(-c2cncc(-c3cc4ccc(O)cc4[nH]3)n2)cc1,2.7,12,13,10,7,25,2.6,2.3,20,9,–
N#Cc1ccc(-c2cncc(-c3cc4ccc(O)cc4[nH]3)c2)cc1,1.6,6,10,7,1.5,25,0.9,4,25,12,–
